Test system: Fibroblast
Test: Multiplex assay against human fibroblast
Type: toxicity, cell-based
How it was run: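 Live cells carried four stains from seeding: Hoechst33342, BioTracker Green Microtubule Cytoskeleton Dye, MitoTracker Red and Annexin V Alexa Fluor 680. They were imaged on a CQ1 microscope at 37°C and 5% CO2 after compound addition. Using CellPathfinder machine-learning gating, cells were split into Hoechst high-intensity objects or normal cells, normal cells into healthy, pyknosed or fragmented nuclei, and pyknosed cells into mitotic or apoptotic; tubulin, mitochondrial-mass and membrane-permeability phenotypes are per cents of healthy-nucleus cells.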

[1] = 12 h, 1 µM, compound concentration 1 uM, replicate 1
[2] = 12 h, 1 µM, compound concentration 1 uM, replicate 2
[3] = 12 h, 10 µM, compound concentration 10 uM, replicate 1
[4] = 12 h, 10 µM, compound concentration 10 uM, replicate 2
[5] = 24 h, 1 µM, compound concentration 1 uM, replicate 1
[6] = 24 h, 1 µM, compound concentration 1 uM, replicate 2
[7] = 24 h, 10 µM, compound concentration 10 uM, replicate 1
[8] = 24 h, 10 µM, compound concentration 10 uM, replicate 2

Cc1c(Nc2ccc(S(=O)(=O)N3CCN(C)CC3)cc2F)nc2ccc(Nc3cnn(C4CC4)c3)cn2c1=O
Population Apoptotic (%) [1]: 64% | Population Fragmented Nuclei (%) [1]: 30% | Population Healthy Nuclei (%) [1]: 50% | Population Hoechst High Intensity Objects (%) [1]: 12% | Population Membrane Permeable-Phenotype (%) [1]: 31% | Population Mitochondria Different-Phenotype (%) [1]: 6% | Population Mitotic Cells (%) [1]: 35% | Population Normal (%) [1]: 87% | Population Pyknosed Nuclei (%) [1]: 19% | Population Tubulin-Different-Phenotype (%) [1]: 43% | Total Cell Count [1]: 263 | Population Apoptotic (%) [2]: 80% | Population Fragmented Nuclei (%) [2]: 62% | Population Healthy Nuclei (%) [2]: 24% | Population Hoechst High Intensity Objects (%) [2]: 40% | Population Membrane Permeable-Phenotype (%) [2]: 55% | Population Mitochondria Different-Phenotype (%) [2]: 11% | Population Mitotic Cells (%) [2]: 20% | Population Normal (%) [2]: 59% | Population Pyknosed Nuclei (%) [2]: 13% | Population Tubulin-Different-Phenotype (%) [2]: 66% | Total Cell Count [2]: 62 | Population Apoptotic (%) [3]: 79% | Population Fragmented Nuclei (%) [3]: 27% | Population Healthy Nuclei (%) [3]: 58% | Population Hoechst High Intensity Objects (%) [3]: 12% | Population Membrane Permeable-Phenotype (%) [3]: 7% | Population Mitochondria Different-Phenotype (%) [3]: 1% | Population Mitotic Cells (%) [3]: 20% | Population Normal (%) [3]: 87% | Population Pyknosed Nuclei (%) [3]: 13% | Population Tubulin-Different-Phenotype (%) [3]: 2% | Total Cell Count [3]: 288 | Population Apoptotic (%) [4]: 50% | Population Fragmented Nuclei (%) [4]: 55% | Population Healthy Nuclei (%) [4]: 40% | Population Hoechst High Intensity Objects (%) [4]: 27% | Population Membrane Permeable-Phenotype (%) [4]: 9% | Population Mitochondria Different-Phenotype (%) [4]: 0% | Population Mitotic Cells (%) [4]: 50% | Population Normal (%) [4]: 72% | Population Pyknosed Nuclei (%) [4]: 3% | Population Tubulin-Different-Phenotype (%) [4]: 19% | Total Cell Count [4]: 72 | Population Apoptotic (%) [5]: 72% | Population Fragmented Nuclei (%) [5]: 30% | Population Healthy Nuclei (%) [5]: 53% | Population Hoechst High Intensity Objects (%) [5]: 12% | Population Membrane Permeable-Phenotype (%) [5]: 14% | Population Mitochondria Different-Phenotype (%) [5]: 1% | Population Mitotic Cells (%) [5]: 27% | Population Normal (%) [5]: 87% | Population Pyknosed Nuclei (%) [5]: 16% | Population Tubulin-Different-Phenotype (%) [5]: 38% | Total Cell Count [5]: 257 | Population Apoptotic (%) [6]: 100% | Population Fragmented Nuclei (%) [6]: 57% | Population Healthy Nuclei (%) [6]: 31% | Population Hoechst High Intensity Objects (%) [6]: 30% | Population Membrane Permeable-Phenotype (%) [6]: 40% | Population Mitochondria Different-Phenotype (%) [6]: 0% | Population Mitotic Cells (%) [6]: 0% | Population Normal (%) [6]: 69% | Population Pyknosed Nuclei (%) [6]: 10% | Population Tubulin-Different-Phenotype (%) [6]: 40% | Total Cell Count [6]: 68 | Population Apoptotic (%) [7]: 65% | Population Fragmented Nuclei (%) [7]: 22% | Population Healthy Nuclei (%) [7]: 63% | Population Hoechst High Intensity Objects (%) [7]: 13% | Population Membrane Permeable-Phenotype (%) [7]: 7% | Population Mitochondria Different-Phenotype (%) [7]: 1% | Population Mitotic Cells (%) [7]: 34% | Population Normal (%) [7]: 86% | Population Pyknosed Nuclei (%) [7]: 13% | Population Tubulin-Different-Phenotype (%) [7]: 3% | Total Cell Count [7]: 293 | Population Apoptotic (%) [8]: 0% | Population Fragmented Nuclei (%) [8]: 57% | Population Healthy Nuclei (%) [8]: 38% | Population Hoechst High Intensity Objects (%) [8]: 21% | Population Membrane Permeable-Phenotype (%) [8]: 9% | Population Mitochondria Different-Phenotype (%) [8]: 4% | Population Mitotic Cells (%) [8]: 100% | Population Normal (%) [8]: 78% | Population Pyknosed Nuclei (%) [8]: 3% | Population Tubulin-Different-Phenotype (%) [8]: 0% | Total Cell Count [8]: 73

From ChEMBL document CHEMBL4689842, “EUbOPEN Chemogenomics Library wave 1” (2021)
